According to ChEMBL document CHEMBL1275442, “Pharmacokinetics and tissue distribution of anidulafungin in rats” (Antimicrob Agents Chemother, 2008):

What was measured:
[1] = system: Muscle tissue; assay: Half life in F344 rat muscle assessed as total compound-derived radioactivity at 5 mg/kg, iv administered as single bolus dose […]; type: ADME, organism-based; parameters: dose 5 mg/kg, route intravenous; conditions: in vivo
Summary of the method: (§1)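 Male F344 rats, 10 to 11 weeks old and 223.6 to 243.8 g, got one iv dose of [14C]anidulafungin at 5 mg/kg over about 5 min. Blood, CSF, kidney, liver, lung, quadriceps, spleen and skin were sampled predose and at 0.083 to 72 h, 3 rats per time. Total radioactivity (parent plus metabolites) was measured by liquid scintillation counting. Parameters were noncompartmental, from a composite mean profile.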

[2] = system: Zone of skin; assay: Drug level in Long Evans rat skin assessed as radioactivity per gram of tissue at 5 mg/kg, iv administered as single bolus dose measured 72 hrs postdose by autoradiography; type: ADME, organism-based; parameters: dose 5 mg/kg, route intravenous; conditions: in vivo
Summary of the method: (§2)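 Male pigmented Long Evans (HsdBlu:LE) rats, 7.5 weeks old and 202 to 217 g, got a single iv dose of [14C]anidulafungin at 5 mg/kg. One rat per time point (0.5, 6, 12, 24, 72, 168 h) was euthanised by isoflurane and cardiac-puncture exsanguination. Sagittal whole-body sections were quantified by phosphorimaging. Samples were thickness-corrected, and concentrations (μg eq/g) were interpolated from least-squares standard curves.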

[3] = Drug level in Long Evans rat eye assessed as radioactivity per gram of tissue at 5 mg/kg, iv administered as single bolus dose measured 168 hrs postdose by autoradiography; type: ADME, organism-based; parameters: dose 5 mg/kg, route intravenous; conditions: in vivo
Summary of the method: (§3)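 Male pigmented Long Evans (HsdBlu:LE) rats, 7.5 weeks old, 202 to 217 g, single iv [¹⁴C]anidulafungin; one rat per sampling time. Euthanized by isoflurane and cardiac-puncture exsanguination. Sagittal whole-body sections quantified by phosphorimaging autoradiography, single samples corrected for section thickness across multiple sections per tissue. Concentrations (μg eq/g drug-derived radioactivity) interpolated from least-squares standard curves per scan.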

[4] = system: Muscle tissue; assay: AUC (0 to 24 hrs) in F344 rat muscle assessed as total compound-derived radioactivity per gram of tissue at 5 mg/kg, iv administered as single bolus dose […]; type: ADME, organism-based; parameters: time < 24 hr, dose 5 mg/kg, route intravenous; conditions: in vivo
Summary of the method: (§4)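 Same F344 study: single 5 mg/kg IV [¹⁴C]anidulafungin given over about 5 min. Total drug-derived radioactivity (parent plus metabolites) counted by liquid scintillation, in […]. Noncompartmental analysis of the composite mean profile.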

[5] = system: Cerebrospinal fluid; assay: Drug level in Long Evans rat cerebrospinal fluid assessed as radioactivity per gram of tissue at 5 mg/kg, iv administered as single bolus dose measured 24 hrs postdose by autoradiography; type: ADME, organism-based; parameters: dose 5 mg/kg, route intravenous; conditions: in vivo; summary of the method: as §3
[6] = system: Kidney; assay: AUC (0 to 24 hrs) in F344 rat kidney at 5 mg/kg, iv administered as single bolus dose; type: ADME, organism-based; parameters: time < 24 hr, dose 5 mg/kg, route intravenous; conditions: in vivo
Summary of the method: (§5)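 Male F344 rats, 10–11 weeks, 223.6–243.8 g, given one IV dose of [¹⁴C]anidulafungin, 5 mg/kg, over about 5 min. Tissues and blood sampled at 0.083–72 h (n = 3 rats per time). Parent drug measured by HPLC; LLOQ/ULOQ were 20/5,120 ng/ml for plasma and 220/56,320 ng/g for tissue. Noncompartmental parameters taken from the composite mean profile.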

[7] = Cmax in F344 rat kidney at 5 mg/kg, iv administered as single bolus dose after 30 min by HPLC method; type: ADME, organism-based; parameters: dose 5 mg/kg, route intravenous; summary of the method: as §5
[8] = system: Muscle tissue; assay: Tmax in F344 rat muscle assessed as total compound-derived radioactivity at 5 mg/kg, iv administered as single bolus dose […]; type: ADME, organism-based; parameters: dose 5 mg/kg, route intravenous; conditions: in vivo; summary of the method: as §1
[9] = system: Muscle tissue; assay: AUC (0 to infinity) in F344 rat muscle assessed as total compound-derived radioactivity per gram of tissue at 5 mg/kg, iv administered as single bolus dose […]; type: ADME, organism-based; parameters: time infinity, dose 5 mg/kg, route intravenous; conditions: in vivo; summary of the method: as §4
[10] = system: Cerebrospinal fluid; assay: Drug level in Long Evans rat cerebrospinal fluid assessed as radioactivity per gram of tissue at 5 mg/kg, iv administered as single bolus dose measured 12 hrs postdose by autoradiography; type: ADME, organism-based; parameters: dose 5 mg/kg, route intravenous; conditions: in vivo; summary of the method: as §3
[11] = Tmax in F344 rat muscle at 5 mg/kg, iv administered as single bolus dose by HPLC method; type: ADME, organism-based, Muscle tissue; parameters: dose 5 mg/kg, route intravenous
Summary of the method: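 F344 males, 10 to 11 weeks old and 223.6 to 243.8 g, got a single 5 mg/kg iv dose of [14C]anidulafungin over about 5 min. Plasma and tissues were collected predose and at 0.083 to 72 h, n = 3 per time point. Parent drug was quantified by HPLC-UV, with LLOQ/ULOQ of 20/5,120 ng/ml in plasma and 220/56,320 ng/g in tissue. Noncompartmental parameters came from a composite mean concentration-time profile.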

[12] = system: Liver; assay: Half life in F344 rat liver assessed as total compound-derived radioactivity at 5 mg/kg, iv administered as single bolus dose […]; type: ADME, organism-based; parameters: dose 5 mg/kg, route intravenous; conditions: in vivo; summary of the method: as §1
[13] = system: Spleen; assay: Drug level in Long Evans rat spleen assessed as radioactivity per gram of tissue at 5 mg/kg, iv administered as single bolus dose measured 12 hrs postdose by autoradiography; type: ADME, organism-based; parameters: dose 5 mg/kg, route intravenous; conditions: in vivo; summary of the method: as §2
[14] = system: Lung; assay: Cmax in F344 rat lung assessed as total compound-derived radioactivity per gram of tissue at 5 mg/kg, iv administered as single bolus dose after 5 mins by HPLC method; type: ADME, organism-based; parameters: dose 5 mg/kg, route intravenous; conditions: in vivo; summary of the method: as §4
[15] = system: Cerebrospinal fluid; assay: Half life in F344 rat cerebrospinal fluid assessed as total compound-derived radioactivity at 5 mg/kg, iv administered as single bolus dose […]; type: ADME, organism-based; parameters: dose 5 mg/kg, route intravenous; conditions: in vivo; summary of the method: as §1
[16] = system: Liver; assay: Drug level in Long Evans rat liver assessed as high disposition of radioactivity per gram of tissue at 5 mg/kg, iv administered as single bolus dose measured 72 hrs postdose by autoradiography; type: ADME, organism-based; parameters: dose 5 mg/kg, route intravenous; conditions: in vivo; summary of the method: as §3
[17] = system: Muscle tissue; assay: Drug level in Long Evans rat muscle assessed as radioactivity per gram of tissue at 5 mg/kg, iv administered as single bolus dose measured 0.5 hrs postdose by autoradiography; type: ADME, organism-based; parameters: dose 5 mg/kg, route intravenous; conditions: in vivo; summary of the method: as §3
[18] = system: Kidney; assay: Drug level in Long Evans rat kidney assessed as low disposition of radioactivity per gram of tissue at 5 mg/kg, iv administered as single bolus dose measured 6 hrs postdose by autoradiography; type: ADME, organism-based; parameters: dose 5 mg/kg, route intravenous; conditions: in vivo; summary of the method: as §3
[19] = system: Cerebrospinal fluid; assay: AUC (0 to 24 hrs) in F344 rat cerebrospinal fluid assessed as total compound-derived radioactivity per gram of tissue at 5 mg/kg, iv administered as single bolus dose […]; type: ADME, organism-based; parameters: time < 24 hr, dose 5 mg/kg, route intravenous; conditions: in vivo; summary of the method: as §4
[20] = system: Cerebrospinal fluid; assay: Cmax in F344 rat cerebrospinal fluid assessed as total compound-derived radioactivity per gram of tissue at 5 mg/kg, iv administered as single bolus dose […]; type: ADME, organism-based; parameters: dose 5 mg/kg, route intravenous; conditions: in vivo; summary of the method: as §4
[21] = system: Zone of skin; assay: Half life in F344 rat skin assessed as total compound-derived radioactivity at 5 mg/kg, iv administered as single bolus dose […]; type: ADME, organism-based; parameters: dose 5 mg/kg, route intravenous; conditions: in vivo; summary of the method: as §1
[22] = system: Lung; assay: AUC (0 to infinity) in F344 rat lung at 5 mg/kg, iv administered as single bolus dose; type: ADME, organism-based; parameters: time infinity, dose 5 mg/kg, route intravenous; conditions: in vivo; summary of the method: as §5
[23] = Drug level in Long Evans rat eye assessed as radioactivity per gram of tissue at 5 mg/kg, iv administered as single bolus dose measured 72 hrs postdose by autoradiography; type: ADME, organism-based; parameters: dose 5 mg/kg, route intravenous; conditions: in vivo; summary of the method: as §3
[24] = system: Liver; assay: Drug level in Long Evans rat liver assessed as high disposition of radioactivity per gram of tissue at 5 mg/kg, iv administered as single bolus dose measured 12 hrs postdose by autoradiography; type: ADME, organism-based; parameters: dose 5 mg/kg, route intravenous; conditions: in vivo; summary of the method: as §3
[25] = system: Kidney; assay: Drug level in Long Evans rat kidney assessed as low disposition of radioactivity per gram of tissue at 5 mg/kg, iv administered as single bolus dose measured 0.5 hrs postdose by autoradiography; type: ADME, organism-based; parameters: dose 5 mg/kg, route intravenous; conditions: in vivo; summary of the method: as §3
[26] = system: Lung; assay: Drug level in Long Evans rat lung assessed as radioactivity per gram of tissue at 5 mg/kg, iv administered as single bolus dose measured 72 hrs postdose by autoradiography; type: ADME, organism-based; parameters: dose 5 mg/kg, route intravenous; conditions: in vivo; summary of the method: as §3

Question: Which t1/2 [1] does the source give for `CCCCCOc1ccc(-c2ccc(-c3ccc([14C](=O)N[C@H]4C[C@@H](O)[C@@H](O)NC(=O)[C@@H]5[C@@H](O)[C@@H](C)CN5C(=O)[C@H]([C@@H](C)O)NC(=O)[C@H]([C@H](O)[C@@H](O)c5ccc(O)cc5)NC(=O)[C@@H]5C[C@@H](O)CN5C(=O)[C@H]([C@@H](C)O)NC4=O)cc3)cc2)cc1` [14C-ANIDULAFUNGIN] here?
Answer: 37.5 h

Question: And the Drug uptake [2]?
Answer: 4.04 ugequiv

Question: What about the Drug uptake [3] of the same compound?
Answer: 0.6 ugequiv

Question: And the AUC [4]?
Answer: 102.96 ugequiv.hr/g

Question: And the Drug uptake [5]?
Answer: 8.92 ugequiv

Question: And the AUC [6]?
Answer: 517.32 µg·h/g

Question: And the Cmax [7]?
Answer: 16100 ng/g

Question: What about the Tmax [8] of the same compound?
Answer: 0.5 h

Question: What about the AUC [9] of the same compound?
Answer: 139.22 ugequiv.hr/g

Question: And the Drug uptake [10]?
Answer: 3.82 ugequiv

Question: What about the Tmax [11] of the same compound?
Answer: 0.5 h

Question: What about the t1/2 [12] of the same compound?
Answer: 69.2 h

Question: What about the Drug uptake [13] of the same compound?
Answer: 11.48 ugequiv

Question: What about the Cmax [14] of the same compound?
Answer: 39.29 ugequiv/g

Question: And the t1/2 [15]?
Answer: 53.8 h

Question: What about the Drug uptake [16] of the same compound?
Answer: 16.9 ugequiv

Question: What about the Drug uptake [17] of the same compound?
Answer: 3.45 ugequiv

Question: What about the Drug uptake [18] of the same compound?
Answer: 8.45 ugequiv

Question: And the AUC [19]?
Answer: 0.61 ugequiv.hr/g

Question: What about the Cmax [20] of the same compound?
Answer: 0.07 ugequiv/g

Question: What about the t1/2 [21] of the same compound?
Answer: 56.6 h

Question: What about the AUC [22] of the same compound?
Answer: 638.21 µg·h/g

Question: And the Drug uptake [23]?
Answer: 0.72 ugequiv

Question: And the Drug uptake [24]?
Answer: 25.01 ugequiv

Question: What about the Drug uptake [25] of the same compound?
Answer: 9.18 ugequiv

Question: What about the Drug uptake [26] of the same compound?
Answer: 4.24 ugequiv
